Calls of active or inactive are those of the source. No cut-off for these calls is given here.
Assays:
[1] = Half life in Beagle dog at 1 mg/kg, iv by LC-MS analysis; format: ADME, organism-based, Canis lupus familiaris; settings: in vivo
How it was run: (§1)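 Male beagle dogs (n = 3 per route), 10–12 months old, were dosed at 1 mg/kg iv or po in PEG400/ethanol/PBS (7/2/1), fasted overnight to 2 h post-dose. Peripheral venous blood was sampled to 24 h into K2EDTA and plasma frozen at −80 °C. Plasma was quantified by HPLC-MS/MS, with noncompartmental analysis.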

Rattus norvegicus [2] = experiment: Antinociceptive activity in Sprague-Dawley rat assessed as reduction in formalin-evoked paw licking duration at 3 mg/kg, po administered 4 hrs prior to formalin challenge and measured between 0 to 15 mins post formalin challenge; format: functional, organism-based
Mus musculus [3] = experiment: In vivo inhibition of ABHD6 in po dosed ICR mouse brain measured 4 hrs post dose in presence of FP-Rh probe by gel-based ABPP assay; format: functional
How it was run: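 Male ICR mice, 6–12 weeks old, given single oral doses (0.5–32 mg/kg, n = 3) in PEG400:ethanol:PBS (7/2/1 v/v/v) at 5 mL/kg. Brains were removed 4 h later and one hemisphere processed for gel-based ABPP. Proteome was labeled with FP-Rh (1 µM, 30 min) and read by in-gel fluorescence relative to vehicle.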

Rattus norvegicus [4] = experiment: Antinociceptive activity in po dosed Sprague-Dawley rat brain assessed as inhibition of ABHD6 activity measured after 4 hrs post dose in presence of FP-Rh probe by gel-based ABPP assay; format: functional
How it was run: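 Male Sprague Dawley rats, 6–12 weeks old, given single oral doses (0.03–10 mg/kg) in 0.5% methylcellulose at 5 mL/kg. Brains were taken 4 h post-dose and forebrain sections excised from one hemisphere. Brain proteome was labeled with FP-Rh (1 µM, 30 min) and analyzed by SDS-PAGE with in-gel fluorescence. Band intensity was normalized to vehicle.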

[5] = Cmax in Sprague-Dawley rat at 5 mg/kg, po by LC-MS analysis; format: ADME, organism-based; design: dose 5 mg/kg, route oral; settings: in vivo
How it was run: (§2)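 Rats (n = 3 per route) were dosed at 1 mg/kg iv (70% PEG400 in HPBCD/saline) or 5 mg/kg po (70% PEG400 in 0.5% CMC/saline), fasted overnight to 4 h post-dose. Jugular-catheter blood (~100 µL) was sampled to 24 h into 400 µL acetonitrile to stop esterases. Samples were quantified by HPLC-MS/MS, with noncompartmental analysis.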

[6] = Substrate activity at BCRP (unknown origin) at 10 uM; format: ADME; settings: human
Cytochrome P450 2C9 = Cytochrome P450 2C9 (Homo sapiens, UniProt P11712); experiment: Inhibition of recombinant human CYP2C9; format: ADME
Mus musculus [7] = experiment: In vivo inhibition of ABHD6 in ICR mouse brain at 25 mg/kg, po measured at 4 hrs post dose in presence of FP-Rh probe by gel-based ABPP assay; format: functional, organism-based
[8] = molecular target: T1, Monoglyceride lipase (Mus musculus) (UniProt O35678); experiment: Inhibition of MGLL in mouse brain membrane homogenates at 0.001 to 10 uM preincubated for 30 mins followed by FP-Rh addition after 30 mins by gel-based ABPP assay; format: cell membranes
T1 sequence (whole entry): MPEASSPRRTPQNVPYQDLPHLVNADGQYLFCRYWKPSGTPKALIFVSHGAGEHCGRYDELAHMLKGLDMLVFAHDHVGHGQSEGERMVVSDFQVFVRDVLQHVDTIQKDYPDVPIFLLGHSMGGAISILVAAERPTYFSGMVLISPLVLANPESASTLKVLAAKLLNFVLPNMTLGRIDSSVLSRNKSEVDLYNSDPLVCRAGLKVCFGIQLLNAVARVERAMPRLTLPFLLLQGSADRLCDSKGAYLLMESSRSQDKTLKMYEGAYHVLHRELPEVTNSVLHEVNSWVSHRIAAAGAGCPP
How it was run: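 Brain membrane homogenates (1 mg/mL protein) were preincubated with 0.001-10 µM inhibitor or DMSO for 30 min at 37°C, then labelled with 1 µM FP-Rh for 30 min at 25°C. Reactions were quenched in SDS-PAGE loading buffer, run on 10% gels and scanned in-gel. MGLL band intensities were normalised to DMSO (100%).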

[9] = Clearance in Sprague-Dawley rat at 1 mg/kg, iv or 5 mg/kg, po by LC-MS analysis; format: ADME, organism-based; settings: in vivo; how it was run: as §2
[10] = Volume of distribution at steady state in Sprague-Dawley rat at 1 mg/kg, iv or 5 mg/kg, po by LC-MS analysis; format: ADME, organism-based; settings: in vivo, read-out: Vdss; how it was run: as §2
Cytochrome P450 1A2 = molecular target: T2, Cytochrome P450 1A2 (Homo sapiens, UniProt P05177); experiment: Inhibition of recombinant human CYP1A2; format: ADME
T2 sequence (P05177 whole entry): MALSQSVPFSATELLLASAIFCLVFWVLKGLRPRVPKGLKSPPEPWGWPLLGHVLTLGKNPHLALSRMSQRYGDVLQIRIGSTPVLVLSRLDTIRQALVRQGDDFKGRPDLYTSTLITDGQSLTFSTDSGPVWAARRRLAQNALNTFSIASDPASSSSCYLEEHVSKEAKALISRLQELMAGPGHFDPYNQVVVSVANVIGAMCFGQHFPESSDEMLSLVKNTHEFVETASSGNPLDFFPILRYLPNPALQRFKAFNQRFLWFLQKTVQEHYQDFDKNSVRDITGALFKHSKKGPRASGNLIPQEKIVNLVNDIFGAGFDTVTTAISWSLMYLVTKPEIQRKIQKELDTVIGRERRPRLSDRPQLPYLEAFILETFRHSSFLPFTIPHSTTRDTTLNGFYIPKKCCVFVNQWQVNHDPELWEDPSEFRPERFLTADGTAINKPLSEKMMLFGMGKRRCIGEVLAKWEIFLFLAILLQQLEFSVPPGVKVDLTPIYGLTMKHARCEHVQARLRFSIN

[11] = Volume of distribution at steady state in Beagle dog at 1 mg/kg, iv or 1 mg/kg, po by LC-MS analysis; format: ADME, organism-based, Canis lupus familiaris; settings: in vivo, read-out: Vdss; how it was run: as §1
Mus musculus [12] = experiment: In vivo inhibition of MGLL in po dosed ICR mouse brain assessed as increase in 2-AG measured at 4 hrs post dose by LC-MS/MS analysis; format: functional, organism-based
How it was run: (§3)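 Male ICR mice, 6–12 weeks old, single oral gavage 0.5–32 mg/kg in PEG400:ethanol:PBS (7/2/1), 5 mL/kg, n = 3. Killed at 4 h; one brain hemisphere for gel-based ABPP with FP-Rh (MGLL band quantified), the other for 2-AG by LC-MS/MS.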

Mus musculus [13] = experiment: In vivo inhibition of MGLL in po dosed ICR mouse brain measured 4 hrs post dose in presence of FP-Rh probe by gel-based ABPP assay; format: functional; how it was run: as §3
[14] = Half life in Sprague-Dawley rat at 1 mg/kg, iv by LC-MS analysis; format: ADME, organism-based; settings: in vivo; how it was run: as §2
Cytochrome P450 2D6 = Cytochrome P450 2D6 (Homo sapiens, UniProt P10635); experiment: Inhibition of recombinant human CYP2D6; format: ADME
hERG (KCNH2) = hERG (KCNH2) (Homo sapiens, UniProt Q12809); experiment: Inhibition of human ERG
Chain of hERG (KCNH2) (Q12809 whole entry): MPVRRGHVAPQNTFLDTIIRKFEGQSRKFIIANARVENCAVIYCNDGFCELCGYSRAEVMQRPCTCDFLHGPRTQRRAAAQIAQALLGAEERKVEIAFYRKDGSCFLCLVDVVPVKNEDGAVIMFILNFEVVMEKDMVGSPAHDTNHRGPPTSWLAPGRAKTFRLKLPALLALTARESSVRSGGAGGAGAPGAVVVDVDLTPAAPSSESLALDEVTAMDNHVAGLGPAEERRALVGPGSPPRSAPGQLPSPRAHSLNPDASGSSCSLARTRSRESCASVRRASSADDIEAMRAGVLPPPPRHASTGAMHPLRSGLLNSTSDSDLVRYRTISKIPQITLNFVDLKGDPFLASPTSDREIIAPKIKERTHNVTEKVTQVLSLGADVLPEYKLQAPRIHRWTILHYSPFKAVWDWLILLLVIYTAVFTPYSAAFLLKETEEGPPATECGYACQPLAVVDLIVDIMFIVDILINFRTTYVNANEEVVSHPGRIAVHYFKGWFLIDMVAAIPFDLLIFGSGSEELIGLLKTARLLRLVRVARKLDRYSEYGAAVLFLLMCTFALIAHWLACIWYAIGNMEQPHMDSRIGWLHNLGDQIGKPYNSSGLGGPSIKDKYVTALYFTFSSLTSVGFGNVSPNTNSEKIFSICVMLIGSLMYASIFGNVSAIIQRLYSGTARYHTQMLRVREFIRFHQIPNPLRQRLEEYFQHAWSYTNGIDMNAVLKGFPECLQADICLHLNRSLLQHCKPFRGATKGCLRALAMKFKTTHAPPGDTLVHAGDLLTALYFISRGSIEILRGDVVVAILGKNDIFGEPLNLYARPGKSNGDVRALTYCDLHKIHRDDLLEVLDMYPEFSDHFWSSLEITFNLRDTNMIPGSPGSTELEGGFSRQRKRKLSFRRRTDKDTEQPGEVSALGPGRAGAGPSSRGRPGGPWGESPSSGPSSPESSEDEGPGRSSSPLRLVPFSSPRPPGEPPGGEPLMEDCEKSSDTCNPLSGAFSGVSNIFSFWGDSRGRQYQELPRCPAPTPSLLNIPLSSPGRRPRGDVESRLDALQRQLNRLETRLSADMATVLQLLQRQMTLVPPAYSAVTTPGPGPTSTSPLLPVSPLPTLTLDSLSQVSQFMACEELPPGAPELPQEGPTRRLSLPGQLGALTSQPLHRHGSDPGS

Chain of Cytochrome P450 2C9 (P11712 whole entry): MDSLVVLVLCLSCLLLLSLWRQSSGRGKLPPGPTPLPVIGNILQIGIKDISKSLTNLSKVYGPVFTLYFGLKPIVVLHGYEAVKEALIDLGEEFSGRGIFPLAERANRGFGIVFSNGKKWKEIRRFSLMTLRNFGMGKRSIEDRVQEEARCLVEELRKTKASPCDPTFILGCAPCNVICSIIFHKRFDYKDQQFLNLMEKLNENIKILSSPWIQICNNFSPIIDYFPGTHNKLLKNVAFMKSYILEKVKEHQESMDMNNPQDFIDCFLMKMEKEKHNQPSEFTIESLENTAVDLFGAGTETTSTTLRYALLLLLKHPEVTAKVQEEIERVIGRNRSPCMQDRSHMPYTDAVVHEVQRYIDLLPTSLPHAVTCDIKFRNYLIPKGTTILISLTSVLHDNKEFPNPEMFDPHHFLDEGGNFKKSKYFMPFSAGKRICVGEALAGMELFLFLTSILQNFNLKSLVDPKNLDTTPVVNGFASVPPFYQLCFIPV
Chain of Cytochrome P450 2D6 (P10635 whole entry): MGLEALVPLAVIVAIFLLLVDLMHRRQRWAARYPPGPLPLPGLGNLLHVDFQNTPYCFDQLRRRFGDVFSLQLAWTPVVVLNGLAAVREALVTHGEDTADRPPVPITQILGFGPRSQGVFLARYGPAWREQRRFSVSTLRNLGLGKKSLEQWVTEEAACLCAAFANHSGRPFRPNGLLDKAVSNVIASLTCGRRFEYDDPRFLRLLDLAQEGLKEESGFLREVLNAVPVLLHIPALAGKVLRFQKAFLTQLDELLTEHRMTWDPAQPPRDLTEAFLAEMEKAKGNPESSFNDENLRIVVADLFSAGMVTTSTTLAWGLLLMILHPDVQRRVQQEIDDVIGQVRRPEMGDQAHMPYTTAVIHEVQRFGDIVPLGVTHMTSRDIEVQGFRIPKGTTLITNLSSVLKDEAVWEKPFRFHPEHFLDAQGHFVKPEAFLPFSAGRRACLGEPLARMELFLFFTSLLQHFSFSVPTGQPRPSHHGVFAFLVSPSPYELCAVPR

With `O=C(OC(C(F)(F)F)C(F)(F)F)N1CCN(Cc2ccc(C(F)(F)F)cc2N2CCCC2)CC1` [ELCUBRAGISTAT] the half-life [1] was 6.1 h, the Activity (Rattus norvegicus [2]) was “Active” and the ED50 (Mus musculus [3]) was 32 mg/kg. For the same compound, the ED50 (Rattus norvegicus [4]) was 2.9 mg/kg, the Cmax [5] was 688 nM and the Activity [6] was “Not Active”. For the same compound, the IC50 (Cytochrome P450 2C9) was greater than 50 µM, the inhibition (Mus musculus [7]) was “Active” and the inhibition [8] was “Active”. For the same compound, the clearance [9] was 14.7 mL/min/kg, the Vd [10] was 3.2 L/kg and the IC50 (Cytochrome P450 1A2) was greater than 50 µM. For the same compound, the Vd [11] was 1.2 L/kg, the inhibition (Mus musculus [12]) was “Dose-dependent effect” and the ED50 (Mus musculus [13]) was 1.4 mg/kg. The inhibition (Mus musculus [13]) was “Dose-dependent effect”, the half-life [14] was 3.6 h and the IC50 (Cytochrome P450 2D6) was 6.5 µM. It also gave an IC20 (hERG (KCNH2)) of 7 µM.

Reference: ChEMBL document CHEMBL4308843, “Identification of ABX-1431, a Selective Inhibitor of Monoacylglycerol Lipase and Clinical Candidate for Treatment of Neurological Disorders” (J Med Chem, 2018)
